Data on 7 molecules can be found in publication PMC4229952 (Molecular cancer therapeutics, 2014).

Ends that are not written are not given here. Peptide text beside a SMILES is read from it. * marks the point of attachment. Palmitoyl = CCCCCCCCCCCCCCCC(=O)*; Myristoyl = CCCCCCCCCCCCCC(=O)*

One experiment has as its system ASPC-1 cells. Briefly: Thymidine incorporation. In kind it is cell-based, human. Conditions: for anti-proliferative activity, screening of lipidated peptides: ASPC-1 cells, [3H] thymidine incorporation, Figure 3A. An outline of the steps:
(§1)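 About 2×10⁴ cells per well in 24-well plates were cultured with peptides, including a palmitoylated scrambled-sequence control, for the indicated time. Media were RPMI-1640 with 10% FBS for ASPC-1 and DMEM with 10% FBS for MiaPaca-2. [³H]thymidine was then added for 4 h. Cells were washed in ice-cold PBS, fixed in chilled methanol and lysed in 0.1 N NaOH, and TCA-precipitable radioactivity was counted. Error bars are SD; t-test.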
Background: Dividing cells build labelled thymidine or BrdU into new DNA.

In the next experiment the test system is MiaPaca-2 cells. Briefly: Thymidine incorporation. It is filed as cell-based, human. As to conditions: MiaPaca-2, AP1063 as control, Figure 3D. In a few lines: as §1
Experiment [1] deals with Id-1, E-cadherin expression. Briefly: Western blot of differentiation markers. Conditions: Figure 6B. It is filed as cell-based, human. An outline of the steps:
(§2)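 Whole-cell lysates were made in NP-40 buffer with protease and phosphatase inhibitors and cleared at 12,000 rpm for 10 min at 4 °C. Proteins were separated by SDS-PAGE, transferred to PVDF, immunoblotted and detected by chemiluminescence. Cells were harvested at 70–80% confluence.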
On the technique in general: In western blotting, separated proteins are transferred to a membrane and probed.

In experiment [2] the test system is subcutaneous ASPC-1 tumor. Briefly: Subcutaneous ASPC-1 tumor model, intratumoral peptide injection. It is filed as in vivo, SCID mice. Conditions: subcutaneous ASPC-1 model, compared to AP1063, Supplementary Figure S2. In a few lines:
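Male SCID mice aged 6–8 weeks received 5×10⁶ ASPC-1 cells in 100 μl PBS subcutaneously in the right flank. After 9 days they were randomized (n=7 per group) to daily intratumoral peptide at 500 μg/mouse/day in PBS containing 80% DMSO for 3 weeks; comparator was a scrambled palmitoylated peptide. Tumors were fixed in 10% neutral buffered formalin for 24 h, paraffin-embedded and immunostained (DAB, hematoxylin counterstain). t-test.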

Experiment [3] relates to Endoglin-GIPC interaction. Briefly: Immunoprecipitation of endoglin-GIPC interaction. In kind it is cell-based, human. Conditions: ASPC-1 and MiaPaca-2 cell lines, Figure 3B.
Another experiment has as its system Smad-1/5 phosphorylation. Briefly: Western blot of Smad phosphorylation and expression. As to conditions: Figure 5B. It is filed as cell-based, human. In a few lines:
as §2

Another experiment concerns the target T1, recombinant GIPC PDZ (Homo sapiens, UniProt O14908).
T1 sequence (O14908 133-213 limits assumed): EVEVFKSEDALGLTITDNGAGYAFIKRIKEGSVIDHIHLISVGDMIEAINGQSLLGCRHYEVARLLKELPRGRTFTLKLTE
Briefly: Surface plasmon resonance binding to recombinant GIPC PDZ. In a few lines: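 Recombinant GIPC PDZ was amine-coupled to a CM5 chip with NHS/EDC at pH 5.5, the optimum found by pH scouting. Lipidated peptide analyte was diluted in HBS-EP from 10×Kd to 0.1×Kd. Runs used the instrument's kinetic/affinity workflow, and Kd was derived from sensorgram analysis.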
In general terms: Surface plasmon resonance follows binding to a sensor surface in real time, without labels.

Experiment [4] deals with T2, Endoglin C-terminal peptide AP1013 (N-myristoyl-PCSTSSMA) (Homo sapiens).
T2 chain: Myristoyl-PCSTSSMA
In words: SPR.

As to Palmitoyl-PCSTSSMA [AP1032], in the experiment with ASPC-1 cells (ASPC-1, AP1063 as control, Figure 3C), the inhibition of proliferation entry is “inhibited proliferation”. Further, the “anti-proliferative activity, screening of lipidated peptides” value (“anti-proliferative activity, screening” for short) in the experiment with ASPC-1 cells is reported as “highest anti-proliferative activity”. Moreover, the inhibition of proliferation entry in the experiment with MiaPaca-2 cells is listed as “inhibited proliferation”. Also, the Id-1 expression entry in experiment [1] (ASPC-1 and MiaPaca-2, 100 μmol/L peptide) is listed as “inhibited Id-1 expression”. In experiment [1] (Western blot, 100 μmol/L peptide), the E-cadherin expression entry was “did not significantly increase”. Besides, in experiment [2], the “microvessel density (MVD)” value is recorded as “significant decrease in MVD” and the necrotic area result was “increased necrotic area”. Further, the “inhibition of endoglin-GIPC interaction” value in experiment [3] is “effectively inhibited endoglin-GIPC interaction”. In the experiment on Smad-1/5 phosphorylation, the Smad-1/5 phosphorylation result is “clearly inhibits”; the “expressions of Smad1 and Smad 2” value is recorded as “also inhibited”.
Regarding Ac-PCSTSSMA [AP1030], in the experiment on ASPC-1 cells, the “anti-proliferative activity, screening” value is reported as “ineffective”.
The term Kd denotes the equilibrium constant for the complex coming apart. As for `CCCCCCCCCCCCCC(=O)N1CCC[C@H]1C(=O)N[C@@H](CS)C(=O)N[C@@H](CO)C(=O)N[C@H](C(=O)N[C@@H](CO)C(=O)N[C@@H](CO)C(=O)N[C@@H](CCSC)C(=O)N[C@@H](C)C(=O)O)[C@@H](C)O` [AP1013, Myristoyl-PCSTSSMA] (Myristoyl-PCSTSSMA-OH), at recombinant GIPC PDZ, the dissociation constant (Kd) was 7.1 ± 2.8 µM.
Turning to “myristoyl-PCST[K(εN-benzoyl)]SMA [AP1036]”, the “anti-proliferative activity, screening” value with ASPC-1 cells is recorded as “not superior to the corresponding non-modified AP1013”.
Same read-out and setting: with “myristoyl-PCSTSS[K(εN-benzoyl)]A [AP1035]” the entry was “not superior to the corresponding non-modified AP1013”.
Consider Palmitoyl-SMTSCAPS [AP1063], for which the “inhibition of endoglin-GIPC interaction” value in experiment [3] is given as “could not”.

B1: GIPC PDZ domain PDZ (protein)
chain: T1 sequence (O14908 133-213 limits assumed)
In experiment [4], B1 displayed a dissociation constant (Kd) of 7.1 µM.
